What was measured:
[1] = Volume of distribution at steady state in CD1 mouse at 1 mg/kg/hr, iv measured upto 24 hrs by LC-MS/MS analysis; assay type: ADME, organism-based; details: in vivo, read-out: Vdss
In short: (§1)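 Surgically cannulated male CD1 mice (n = 3), 1 h iv infusion via jugular vein at 1 mg/kg/h (0.2 mg/mL in 2% DMSO/98% 10% Kleptose HPB in saline, 5 mL/kg/h). Tail-vein blood to 24 h plus terminal cardiac sample at 26 h; LC-MS/MS, LLQ 5 ng/mL. Mean ± SD.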

[2] = Metabolic stability in mouse hepatocytes assessed as intrinsic clearance per g liver tissue at 0.5 uM measured upto 120 mins by LC-MS/MS analysis; assay type: ADME, cell-based, Hepatocyte; details: 2 h
In short: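 Cryopreserved mouse hepatocytes at 0.7 million cells/mL in Williams Medium E, compound 0.5 μM final (also repeated at 0.05 μM), 37 °C. […] No-cell and no-compound controls.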

[3] = Clearance in Wistar Han rat blood at 1 mg/kg/hr, iv measured upto 26 hrs by LC-MS/MS analysis; assay type: ADME, organism-based
[4] = target: T1, Bromodomain-containing protein 4 (Homo sapiens, UniProt O60885); assay: Inhibition of BRD4 in human whole blood assessed as reduction in LPS-induced IL-6 secretion preincubated for 30 mins followed by LPS stimulation and measured after 24 hrs by MSD assay; assay type: tissue-based
Cytochrome P450 2D6 = Cytochrome P450 2D6 (Homo sapiens, UniProt P10635); assay: Inhibition of recombinant human CYP2D6 expressed in Escherichia coli using MMC as probe substrate incubated for 15 to 60 mins by fluorometric assay; assay type: ADME
In short: (§2)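 Recombinant human CYPs coexpressed with NADPH reductase in E. coli bactosomes (0.1 mg protein/mL); profluorescent substrates ER (1A2), BMC (2C19), MMC (2D6), VividGreen or VividRed (3A4).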

[5] = AUC(0 to t) in Wistar Han rat at 1 mg/kg, po measured upto 24 hrs by HPLC-MS/MS analysis; assay type: ADME, organism-based; parameters: route oral, dose 1 mg/kg, time <=24; details: in vivo
In short: (§3)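 Oral suspension in 1% (w/v) hydroxypropylmethyl cellulose in water; male rats (n = 3) and male dogs (n = 4). AUC taken from 0 h to last quantifiable time point; Cmax is maximum observed plasma concentration; Tmax reported as median. Mean ± SD.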

[6] = Total blood clearance in CD1 mouse at 1 mg/kg/hr, iv measured upto 24 hrs by LC-MS/MS analysis relative to hepatic blood flow; assay type: ADME, organism-based; details: in vivo; in short: as §1
[7] = target: T1, Bromodomain-containing protein 4; assay: Binding affinity to BRD4 (unknown origin) assessed as change in melting temperature
[8] = Cmax in Beagle dog at 5 mg/kg, po measured upto 24 hrs by HPLC-MS/MS analysis; assay type: ADME, organism-based, Canis lupus familiaris; parameters: route oral, dose 5 mg/kg, time <=24; details: in vivo; in short: as §3
[9] = Unbound fraction in Wistar Han rat blood at 100 to 1000 ng/ml by LC-MS/MS-based rapid equilibrium dialysis method; assay type: ADME, tissue-based; details: dose 100-1000 ng/ml
In short: (§4)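 Whole blood (male Balb/C mouse, male Wistar Han rat, male Beagle dog; human from one unmedicated donor) spiked to nominal 100 and 1000 ng/mL; 10 min at 37 °C, then rapid equilibrium dialysis against PBS 4 h at 37 °C, 100 rpm. Matrix-matched acetonitrile extraction, LC-MS/MS; mean of n = 6.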

Cytochrome P450 2C19 = Cytochrome P450 2C19 (Homo sapiens, UniProt P33261); assay: Inhibition of recombinant human CYP2C19 expressed in Escherichia coli using BMC as probe substrate incubated for 15 to 60 mins by fluorometric assay; assay type: ADME; in short: as §2
[10] = Cmax in Wistar Han rat at 1 mg/kg, po measured upto 24 hrs by HPLC-MS/MS analysis; assay type: ADME, organism-based; parameters: route oral, dose 1 mg/kg, time <=24; details: in vivo; in short: as §3
Cytochrome P450 1A2 = target: T2, Cytochrome P450 1A2 (Homo sapiens, UniProt P05177); assay: Inhibition of recombinant human CYP1A2 expressed in Escherichia coli using ER as probe substrate incubated for 15 to 60 mins by fluorometric assay; assay type: ADME; in short: as §2
T2 sequence (P05177 whole entry): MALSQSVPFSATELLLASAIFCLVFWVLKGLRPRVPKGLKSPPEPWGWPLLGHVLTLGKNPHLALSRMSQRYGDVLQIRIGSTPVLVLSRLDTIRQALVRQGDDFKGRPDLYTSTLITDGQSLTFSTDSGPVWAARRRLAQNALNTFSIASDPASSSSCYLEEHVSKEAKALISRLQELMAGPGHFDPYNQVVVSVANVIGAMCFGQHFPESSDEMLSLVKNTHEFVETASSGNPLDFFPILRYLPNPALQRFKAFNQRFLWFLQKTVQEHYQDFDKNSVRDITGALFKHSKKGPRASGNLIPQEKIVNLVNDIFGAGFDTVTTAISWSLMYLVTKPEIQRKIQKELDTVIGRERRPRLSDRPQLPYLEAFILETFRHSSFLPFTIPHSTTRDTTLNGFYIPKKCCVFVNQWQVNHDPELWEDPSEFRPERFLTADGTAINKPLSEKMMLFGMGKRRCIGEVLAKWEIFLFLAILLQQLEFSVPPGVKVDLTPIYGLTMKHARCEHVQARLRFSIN

Cytochrome P450 3A4 = Cytochrome P450 3A4 (Homo sapiens, UniProt P08684); assay: Inhibition of recombinant human CYP3A4 expressed in Escherichia coli using VG as probe substrate incubated for 15 to 60 mins by fluorometric assay; assay type: ADME
[11] = Total blood clearance in Wistar Han rat at 1 mg/kg/hr, iv measured upto 26 hrs by LC-MS/MS analysis relative to hepatic blood flow; assay type: ADME, organism-based; details: in vivo
[12] = Unbound fraction in Beagle dog blood at 100 to 1000 ng/ml by LC-MS/MS-based rapid equilibrium dialysis method; assay type: ADME, tissue-based, Canis lupus familiaris; details: dose 100-1000 ng/ml; in short: as §4
[13] = Unbound fraction in Balb/C mouse blood at 100 to 1000 ng/ml by LC-MS/MS-based rapid equilibrium dialysis method; assay type: ADME, tissue-based; details: dose 100-1000 ng/ml; in short: as §4
[14] = target: Bromodomain-containing protein 4 (Homo sapiens, UniProt O60885, Y390A); assay: Displacement of Alexa Fluor 647 labelled ligand from recombinant human N-terminal 6His-tagged BRD4-BD1 Y390A mutant (1 to 477 residue) expressed in Escherichia coli incubated for 30 mins by TR-FRET assay
[15] = Oral bioavailability in Wistar Han rat at 3 mg/kg measured upto 24 hrs by HPLC-MS/MS analysis; details: in vivo
[16] = Unbound fraction in human blood at 100 to 1000 ng/ml by LC-MS/MS-based rapid equilibrium dialysis method; assay type: ADME, tissue-based; details: dose 100-1000 ng/ml; in short: as §4
[17] = human, hepatocytes, 2 h, 0.5 µM
[18] = Half life in Beagle dog at 1 mg/kg/hr, iv measured upto 28 hrs by LC-MS/MS analysis; assay type: ADME, organism-based, Canis lupus familiaris; details: in vivo
[19] = Clearance in CD1 mouse blood at 1.4 mg/kg/hr, iv measured upto 24 hrs by LC-MS/MS analysis
[20] = Tmax in Beagle dog at 5 mg/kg, po measured upto 24 hrs by HPLC-MS/MS analysis; assay type: ADME, organism-based, Canis lupus familiaris; details: in vivo; in short: as §3
[21] = dog, hepatocytes, 2 h, 0.5 µM
[22] = target: CREB-binding protein (Homo sapiens) (UniProt Q92793); assay: Binding affinity to CBP (unknown origin) assessed as change in melting temperature
Chain of CREB-binding protein (Homo sapiens) (Q92793 2-2442 limits assumed): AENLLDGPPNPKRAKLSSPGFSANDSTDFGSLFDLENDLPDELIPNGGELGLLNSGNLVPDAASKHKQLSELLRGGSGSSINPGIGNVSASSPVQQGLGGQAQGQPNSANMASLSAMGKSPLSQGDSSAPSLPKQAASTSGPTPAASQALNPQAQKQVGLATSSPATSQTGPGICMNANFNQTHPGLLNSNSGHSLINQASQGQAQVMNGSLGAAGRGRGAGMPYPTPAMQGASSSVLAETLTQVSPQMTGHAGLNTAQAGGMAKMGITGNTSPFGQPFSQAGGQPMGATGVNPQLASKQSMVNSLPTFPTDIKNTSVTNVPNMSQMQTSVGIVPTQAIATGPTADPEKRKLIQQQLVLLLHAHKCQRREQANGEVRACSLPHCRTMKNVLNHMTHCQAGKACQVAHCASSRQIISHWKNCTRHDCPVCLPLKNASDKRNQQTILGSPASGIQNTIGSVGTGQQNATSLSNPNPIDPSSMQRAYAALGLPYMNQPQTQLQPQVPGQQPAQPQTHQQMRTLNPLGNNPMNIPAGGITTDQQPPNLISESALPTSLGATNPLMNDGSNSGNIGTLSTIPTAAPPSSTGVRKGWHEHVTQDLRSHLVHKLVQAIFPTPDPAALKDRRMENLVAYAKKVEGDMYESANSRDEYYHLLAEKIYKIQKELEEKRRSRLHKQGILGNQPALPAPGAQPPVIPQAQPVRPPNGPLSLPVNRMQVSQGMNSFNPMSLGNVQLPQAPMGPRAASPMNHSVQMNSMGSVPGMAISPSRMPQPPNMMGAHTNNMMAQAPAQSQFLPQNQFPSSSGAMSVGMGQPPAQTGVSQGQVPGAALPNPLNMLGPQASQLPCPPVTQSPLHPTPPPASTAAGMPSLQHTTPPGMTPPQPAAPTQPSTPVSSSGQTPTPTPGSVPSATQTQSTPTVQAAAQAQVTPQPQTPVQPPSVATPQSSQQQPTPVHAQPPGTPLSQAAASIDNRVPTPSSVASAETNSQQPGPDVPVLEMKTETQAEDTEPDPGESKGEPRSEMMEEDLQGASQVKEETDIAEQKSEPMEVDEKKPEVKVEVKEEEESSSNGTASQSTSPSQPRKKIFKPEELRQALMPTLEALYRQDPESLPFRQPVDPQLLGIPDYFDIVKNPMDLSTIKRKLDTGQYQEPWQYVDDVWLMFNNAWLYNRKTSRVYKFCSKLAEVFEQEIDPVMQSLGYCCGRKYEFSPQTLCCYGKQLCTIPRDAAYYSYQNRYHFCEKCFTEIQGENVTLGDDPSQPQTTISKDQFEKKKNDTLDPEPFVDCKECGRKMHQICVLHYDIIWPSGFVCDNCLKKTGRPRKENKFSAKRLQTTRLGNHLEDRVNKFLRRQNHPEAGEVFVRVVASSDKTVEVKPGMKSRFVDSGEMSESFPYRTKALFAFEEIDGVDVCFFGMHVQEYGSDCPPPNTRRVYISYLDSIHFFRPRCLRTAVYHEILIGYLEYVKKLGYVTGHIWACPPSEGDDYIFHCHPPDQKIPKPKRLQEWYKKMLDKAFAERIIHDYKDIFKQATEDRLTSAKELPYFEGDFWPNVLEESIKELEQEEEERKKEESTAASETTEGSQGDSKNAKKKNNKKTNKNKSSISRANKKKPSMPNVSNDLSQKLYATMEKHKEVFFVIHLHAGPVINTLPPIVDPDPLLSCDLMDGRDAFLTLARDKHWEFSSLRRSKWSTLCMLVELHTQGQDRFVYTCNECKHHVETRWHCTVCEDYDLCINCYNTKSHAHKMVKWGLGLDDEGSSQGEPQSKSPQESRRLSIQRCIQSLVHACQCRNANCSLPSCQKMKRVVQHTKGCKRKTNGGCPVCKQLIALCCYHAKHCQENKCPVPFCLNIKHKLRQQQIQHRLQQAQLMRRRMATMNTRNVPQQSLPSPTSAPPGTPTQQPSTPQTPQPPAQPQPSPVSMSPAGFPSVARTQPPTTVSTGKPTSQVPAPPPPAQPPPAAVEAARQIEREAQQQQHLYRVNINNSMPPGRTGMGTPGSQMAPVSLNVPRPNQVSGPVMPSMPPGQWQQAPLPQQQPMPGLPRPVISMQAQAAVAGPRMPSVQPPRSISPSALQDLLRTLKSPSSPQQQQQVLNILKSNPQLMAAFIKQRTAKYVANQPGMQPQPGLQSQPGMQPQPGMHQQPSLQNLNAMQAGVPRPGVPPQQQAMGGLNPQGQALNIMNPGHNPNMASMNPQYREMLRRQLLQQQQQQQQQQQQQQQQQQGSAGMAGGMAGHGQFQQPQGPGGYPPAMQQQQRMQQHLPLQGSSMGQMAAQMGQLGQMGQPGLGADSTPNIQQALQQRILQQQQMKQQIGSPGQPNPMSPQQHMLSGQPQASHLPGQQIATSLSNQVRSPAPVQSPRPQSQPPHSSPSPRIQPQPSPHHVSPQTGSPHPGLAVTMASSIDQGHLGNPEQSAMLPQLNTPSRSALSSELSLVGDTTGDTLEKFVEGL

Chain of Cytochrome P450 2D6 (P10635 whole entry): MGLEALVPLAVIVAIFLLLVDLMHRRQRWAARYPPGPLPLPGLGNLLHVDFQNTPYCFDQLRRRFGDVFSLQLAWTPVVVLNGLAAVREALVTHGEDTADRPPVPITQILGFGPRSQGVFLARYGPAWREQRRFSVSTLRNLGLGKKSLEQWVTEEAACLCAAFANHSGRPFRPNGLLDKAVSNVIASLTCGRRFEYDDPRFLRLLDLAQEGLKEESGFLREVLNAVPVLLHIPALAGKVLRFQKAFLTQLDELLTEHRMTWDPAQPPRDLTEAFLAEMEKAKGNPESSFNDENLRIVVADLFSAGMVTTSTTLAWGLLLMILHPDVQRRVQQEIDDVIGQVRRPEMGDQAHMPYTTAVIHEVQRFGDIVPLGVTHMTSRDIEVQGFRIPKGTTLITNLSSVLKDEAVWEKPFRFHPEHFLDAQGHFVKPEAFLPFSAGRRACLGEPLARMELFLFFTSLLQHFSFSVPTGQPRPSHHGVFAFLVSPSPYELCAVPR
Chain of Cytochrome P450 2C19 (P33261 whole entry): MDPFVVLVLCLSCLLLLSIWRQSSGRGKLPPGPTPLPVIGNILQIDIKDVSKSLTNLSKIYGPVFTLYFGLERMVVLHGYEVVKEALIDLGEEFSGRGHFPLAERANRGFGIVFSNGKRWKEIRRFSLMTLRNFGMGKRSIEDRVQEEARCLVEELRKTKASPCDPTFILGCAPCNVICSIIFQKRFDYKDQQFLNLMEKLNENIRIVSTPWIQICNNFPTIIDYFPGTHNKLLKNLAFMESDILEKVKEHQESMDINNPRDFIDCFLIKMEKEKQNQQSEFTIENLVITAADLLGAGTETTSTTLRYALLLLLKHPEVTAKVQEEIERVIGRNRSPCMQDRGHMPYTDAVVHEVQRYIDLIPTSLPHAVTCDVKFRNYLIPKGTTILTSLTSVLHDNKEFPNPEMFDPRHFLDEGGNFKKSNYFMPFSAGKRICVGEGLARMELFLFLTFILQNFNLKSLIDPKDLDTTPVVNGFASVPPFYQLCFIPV
Chain of Cytochrome P450 3A4 (P08684 whole entry): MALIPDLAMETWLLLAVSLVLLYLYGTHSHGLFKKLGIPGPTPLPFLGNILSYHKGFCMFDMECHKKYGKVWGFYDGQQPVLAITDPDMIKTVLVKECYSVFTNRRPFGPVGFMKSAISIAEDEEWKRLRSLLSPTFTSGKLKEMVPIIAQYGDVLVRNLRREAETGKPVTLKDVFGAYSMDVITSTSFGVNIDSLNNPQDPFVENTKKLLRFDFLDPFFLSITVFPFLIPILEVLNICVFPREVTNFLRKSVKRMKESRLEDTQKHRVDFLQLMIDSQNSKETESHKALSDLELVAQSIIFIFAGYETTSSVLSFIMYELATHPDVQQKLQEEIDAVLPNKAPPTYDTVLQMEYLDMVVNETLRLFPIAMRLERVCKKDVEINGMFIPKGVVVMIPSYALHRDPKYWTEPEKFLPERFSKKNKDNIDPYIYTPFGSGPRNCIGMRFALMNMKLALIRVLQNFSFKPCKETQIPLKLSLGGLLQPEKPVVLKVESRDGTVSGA

In the case of COC[C@@H](C)n1c(C2CCOCC2)nc2cnc3cc(-c4c(C)noc4C)c(OC)cc3c21, the Vd [1] is reported as 1.9 L/kg, the CLint [2] is reported as less than 0.86 mL/min/g liver and the clearance [3] is reported as 20 mL/min/kg. It also gave an IC50 [4] of 0.316 µM, an IC50 (Cytochrome P450 2D6) greater than 50 µM and an AUC(0-t) at 24 h [5] of 467 ng·h/mL. It also gave a CLH [6] of 19%, a ΔTm [7] of 9.9 °C and a Cmax [8] of 177 ng/mL. For the same compound, the fraction unbound [9] was 0.16, the IC50 (Cytochrome P450 2C19) was greater than 50 µM and the Cmax [10] was 125 ng/mL. The IC50 (Cytochrome P450 1A2) was greater than 50 µM, the IC50 (Cytochrome P450 3A4) was 25.1 µM and the CLH [11] was 22%. The fraction unbound [12] was 0.24, the fraction unbound [13] was 0.1 and the IC50 [14] was 0.0398 µM. It also gave a bioavailability [15] of 74%, a fraction unbound [16] of 0.17 and a CLint [17] of less than 0.86 mL/min/g liver. For the same compound, the half-life [18] was 1.8 h, the clearance [19] was 23 mL/min/kg and the Tmax [20] was 0.75 h. The CLint [21] was 2.4 mL/min/g liver and the ΔTm [22] was 3.4 °C.

From ChEMBL document CHEMBL4842350, “Discovery of a Novel Bromodomain and Extra Terminal Domain (BET) Protein Inhibitor, I-BET282E, Suitable for Clinical Progression” (J Med Chem, 2021)
